Test results published in ChEMBL document CHEMBL3351994, “Synthesis and biological evaluation of novel millepachine derivatives as a new class of tubulin polymerization inhibitors” (J Med Chem, 2014).

Assays:
HepG2 [1] = test: Antiproliferative activity against human HepG2 cells assessed as inhibition of cell proliferation after 48 hrs by MTT assay; type: functional, cell-based; details: hepg2
How it was run: (§1)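 Cells grown at 37 °C in humidified 5% CO2. K562, C26 and HCT lines in RPMI-1640; other lines in DMEM; both media with 10% FBS, penicillin and streptomycin. 1000 cells/well seeded, incubated overnight, then compound at various doses for 48 h. MTT added for 4 h, formazan dissolved in DMSO, absorbance read at 590 nm. IC50 from dose–response curves, mean ± SEM of at least three independent experiments.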

Rattus norvegicus [2] = test: Systemic clearance in rat at 3 mg/kg, iv; type: ADME, organism-based; parameters: dose 3 mg/kg, route intravenous; details: in vivo
Rattus norvegicus [3] = test: Volume of distribution at steady state in rat at 15 mg/kg, po; type: ADME, organism-based; parameters: dose 15 mg/kg, route oral; details: in vivo
Mus musculus [4] = test: Toxicity in human HepG2 cells xenografted Balb/C mouse assessed as body weight changes at 25 mg/kg, po dosed every 2 days for 11 days; type: organism-based; parameters: dose 25 mg/kg, route oral; details: in vivo
How it was run: (§2)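 Xenografts: 5 × 10^6 tumour cells injected sc in right armpit/flank of 5−6-week-old female mice; at 100 mm3 tumour volume, randomized (6 per group) and dosed in vehicle of 2.5% Tween-80 and 2.5% ethanol; body weights and caliper tumour volumes recorded every 2 days, toxicity signs and mortality daily.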

Rattus norvegicus [5] = test: AUC in rat at 15 mg/kg, po; type: ADME, organism-based, Plasma; parameters: dose 15 mg/kg, route oral; details: in vivo
How it was run: (§3)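 Rat pharmacokinetics; oral and intravenous dosing, with group sizes of 5, 5 and 4 rats. Parameters derived: systemic clearance, volume of distribution, area under the plasma concentration–time curve, maximum plasma concentration and percent oral bioavailability.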

Mus musculus [6] = test: Toxicity in mouse C26 cells xenografted Balb/C mouse assessed as body weight changes at 10 mg/kg, iv dosed every 2 days for 8 days; type: organism-based; parameters: dose 10 mg/kg, route intravenous; details: in vivo; how it was run: as §2
Mus musculus [7] = test: Toxicity in cisplatin-resistant human […] cells xenografted Balb/C mouse assessed as body weight changes at 10 mg/kg, iv dosed every 2 days for 7 days; type: organism-based, A2780cisR; parameters: dose 10 mg/kg, route intravenous; details: in vivo; how it was run: as §2
[8] = Antitumor activity against mouse C26 cells xenografted in Balb/C mouse assessed as tumor mass changes at 10 mg/kg, iv dosed every 2 days for 8 days; type: functional
How it was run: (§4)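 Female Balb/c or athymic nude mice, 5–6 weeks old. 5 × 10^6 cells in HBSS implanted sc in the right flank/armpit. Treatment began at tumor volume 100 mm3, 6 mice per group; vehicle was 2.5% Tween-80 and 2.5% ethanol. Tumor volume (π/6 × L × W²) and body weight measured every 2 days. Inhibition = (1 − treated/control tumor weight) × 100%.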

[9] = Toxicity in iv dosed BALB/c mouse; type: organism-based; details: in vivo
How it was run: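 Maximum tolerated dose in BALB/c mice (SPF, 18−22 g, 6−8 weeks, half female and half male). Graded doses given intravenously, n = 4 per dose. Survival and adverse effects recorded every other day after dosing. MTD defined as the largest dose given before one death occurs.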

[10] = Oral bioavailability in rat at 15 mg/kg; type: ADME, organism-based; details: in vivo
[11] = Antitumor activity against human A2780S cells xenografted in Balb/C mouse assessed as tumor mass changes at 10 mg/kg, iv dosed every 2 days for 8 days; type: functional, A2780; how it was run: as §4
HepG2 [12] = test: Antitumor activity against human HepG2 cells xenografted in Balb/C mouse assessed as tumor mass changes at 25 mg/kg, po dosed every 2 days for 11 days; type: functional; how it was run: as §4
Mus musculus [13] = test: Toxicity in human HepG2 cells xenografted Balb/C mouse assessed as mortality level at 25 mg/kg, po dosed every 2 days for 11 days; type: organism-based; parameters: dose 25 mg/kg, route oral; details: in vivo
How it was run: (§5)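 Female Balb/C or athymic nude mice, 5−6 weeks old, implanted sc in the right flank/armpit with 5 × 10^6 cells in HBSS. Once tumors reached 100 mm3, mice were randomized (6 per group) and dosed with vehicle (2.5% Tween-80, 2.5% ethanol) or drug. Toxicity signs and mortality observed daily. Body weight and caliper tumor volume measured every 2 days.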

[14] = Volume of distribution at steady state in rat at 3 mg/kg, iv; type: ADME, organism-based; parameters: dose 3 mg/kg, route intravenous; details: in vivo, read-out: Vdss
Rattus norvegicus [15] = test: Systemic clearance in rat at 15 mg/kg, po; type: ADME, organism-based; parameters: dose 15 mg/kg, route oral; details: in vivo
Rattus norvegicus [16] = test: AUC in rat at 3 mg/kg, iv; type: ADME, organism-based, Plasma; parameters: dose 3 mg/kg, route intravenous; details: in vivo; how it was run: as §3
[17] = Antitumor activity against cisplatin-resistant human […] cells xenografted in Balb/C mouse assessed as tumor mass changes at 10 mg/kg, iv dosed every 2 days for 7 days; type: functional, A2780cisR; how it was run: as §4
Mus musculus [18] = test: Toxicity in human A2780S cells xenografted Balb/C mouse assessed as mortality level at 10 mg/kg, iv dosed every 2 days for 8 days; type: organism-based, A2780; parameters: dose 10 mg/kg, route intravenous; details: in vivo; how it was run: as §5
Mus musculus [19] = test: Toxicity in human A2780S cells xenografted Balb/C mouse assessed as body weight changes at 10 mg/kg, iv dosed every 2 days for 8 days; type: organism-based, A2780; parameters: dose 10 mg/kg, route intravenous; details: in vivo; how it was run: as §2
[20] = Cmax in rat at 3 mg/kg, iv; type: ADME, organism-based; parameters: dose 3 mg/kg, route intravenous; details: in vivo; how it was run: as §3
[21] = Cmax in rat at 15 mg/kg, po; type: ADME, organism-based; parameters: dose 15 mg/kg, route oral; details: in vivo; how it was run: as §3
[22] = Solubility in PBS solution by nephelometry; type: physicochemical
How it was run: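 Maximum soluble concentration in PBS, determined by nephelometry.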

Mus musculus [23] = test: Toxicity in cisplatin-resistant human […] cells xenografted Balb/C mouse assessed as mortality level at 10 mg/kg, iv dosed every 2 days for 7 days; type: organism-based, A2780cisR; parameters: dose 10 mg/kg, route intravenous; details: in vivo; how it was run: as §5
Mus musculus [24] = test: Toxicity in mouse C26 cells xenografted Balb/C mouse assessed as mortality level at 10 mg/kg, iv dosed every 2 days for 8 days; type: organism-based; parameters: dose 10 mg/kg, route intravenous; details: in vivo; how it was run: as §5
Mus musculus [25] = test: Toxicity in human HepG2 cells xenografted Balb/C mouse assessed as mortality level at 5 mg/kg, iv dosed every 2 days for 11 days; type: organism-based; parameters: dose 5 mg/kg, route intravenous; details: in vivo; how it was run: as §5
[26] = Antiproliferative activity against adriamycin resistant human MCF7/ADR cells assessed as inhibition of cell proliferation after 48 hrs by MTT assay; type: functional, cell-based; details: NCI/ADR-RES; how it was run: as §1
HepG2 [27] = test: Antitumor activity against human HepG2 cells xenografted in Balb/C mouse assessed as tumor mass changes at 5 mg/kg, iv dosed every 2 days for 11 days; type: functional; how it was run: as §4
Mus musculus [28] = test: Toxicity in human HepG2 cells xenografted Balb/C mouse assessed as body weight changes at 5 mg/kg, iv dosed every 2 days for 11 days; type: organism-based; parameters: dose 5 mg/kg, route intravenous; details: in vivo; how it was run: as §2

Question: With `COc1ccc(/C=C/C(=O)c2ccc(OC)c3c2OC(C)(C)C=C3)cc1N.Cl` as the compound, how does the IC50 (HepG2 [1]) read?
Answer: Its IC50 is 9 nM.

Question: And the CL (Rattus norvegicus [2])?
Answer: Its CL is 50 mL/min/kg.

Question: What about the Vdss (Rattus norvegicus [3]) of the same compound?
Answer: The Vdss was 47 L/kg.

Question: And the Activity (Mus musculus [4])?
Answer: The Activity was 7.6%.

Question: What about the AUC (Rattus norvegicus [5]) of the same compound?
Answer: Its AUC is 2260 ng·h/mL.

Question: What about the Activity (Mus musculus [6]) of the same compound?
Answer: The Activity was 0.8%.

Question: And the Activity (Mus musculus [7])?
Answer: The Activity was 1%.

Question: What about the Activity [8] of the same compound?
Answer: Its Activity is 86%.

Question: What about the MTD [9] of the same compound?
Answer: The MTD was 250 mg/kg.

Question: What about the bioavailability [10] of the same compound?
Answer: The bioavailability was 47%.

Question: And the Activity [11]?
Answer: The Activity was 61%.

Question: And the Activity (HepG2 [12])?
Answer: The Activity was 78%.

Question: And the Activity (Mus musculus [13])?
Answer: Its Activity is “Non-toxic”.

Question: And the Vd [14]?
Answer: The Vd was 31 L/kg.

Question: And the CL (Rattus norvegicus [15])?
Answer: The CL was 123 mL/min/kg.

Question: What about the AUC (Rattus norvegicus [16]) of the same compound?
Answer: The AUC was 973 ng·h/mL.

Question: And the Activity [17]?
Answer: The Activity was 51%.

Question: What about the Activity (Mus musculus [18]) of the same compound?
Answer: Its Activity is “Non-toxic”.

Question: And the Activity (Mus musculus [19])?
Answer: Its Activity is -2.5%.

Question: What about the Cmax [20] of the same compound?
Answer: The Cmax was 1510 ng/mL.

Question: What about the Cmax [21] of the same compound?
Answer: The Cmax was 449 ng/mL.

Question: What about the solubility kinetic [22] of the same compound?
Answer: The solubility kinetic was 64 µg/mL.

Question: And the Activity (Mus musculus [23])?
Answer: Its Activity is “Non-toxic”.

Question: And the Activity (Mus musculus [24])?
Answer: The Activity was “Non-toxic”.

Question: With `COc1cccc2c1C(=O)c1c(O)c3c(c(O)c1C2=O)C[C@@](O)(C(=O)CO)C[C@@H]3O[C@H]1C[C@H](N)[C@H](O)[C@H](C)O1.Cl` [DOXORUBICIN HYDROCHLORIDE] as the compound, how does the Activity (Mus musculus [25]) read?
Answer: The Activity was “Non-toxic”.

Question: And the IC50 [26]?
Answer: Its IC50 is 5300 nM.

Question: And the Activity (HepG2 [27])?
Answer: The Activity was 61%.

Question: And the Activity (Mus musculus [28])?
Answer: Its Activity is 0.5%.
